High-throughput results: PubChem, several laboratories
AHR act: AHR activators, primary screen, cell-based, luminescence, luciferase reporter, human; actives 2.5% (n = 320,000); Aryl hydrocarbon receptor (Homo sapiens), P35869; AHR-responsive luciferase reporter cells; activation, % at 5 µM; in the data active = activation above about 47%
A3G deaminase: APOBEC3G DNA deaminase inhibitors, primary screen, biochemical, fluorescence, single-stranded DNA substrate, uHTS; recombinant A3G, ssDNA deamination FAM/TAMRA fluorescence; inhibition, % at 20 µM; actives 0.28% (n = 330,000); AID 493012, 2011;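 active = inhibition of at least 40% at 20 µM, with no more than 30% in the related APOBEC3A deaminase screen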
Arrestin-AP2 inh: inhibitors of beta-arrestin/AP2 binding, primary screen, biochemical, GPCR trafficking, flow cytometry | beta-arrestin 1 C-terminal peptide binding to AP2 beta2-adaptin appendage (human) | actives 0.31% (n = 340,000) | FITC-arrestin peptide / GST-AP2 beads; AP2 beta2 appendage carries R879A mutation | inhibition, % at 10 µM;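 active = inhibition above a set limit, near 3 SD of compounds lacking own fluorescence, cut at about 54% in these data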
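Assay system: GST-AP2 R879A bound to glutathione beads, E. coli-expressed; Medium: PBS with 0.05% Tween 20 and 0.1% BSA; Also added: fluorescein-tagged arrestin peptide at 50 nM final; Timing: 12 min plus 1 h, RT; Measured by: flow cytometry, FL1 (488/535 nm); Evaluation: percent drop in bead-associated FITC signal.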
PolyA inhibitor: polyadenylation inhibitors in yeast reporter cells, primary screen, luminescence, S. cerevisiae. activity score, % at 12 µM. AID 1875, 2009. actives 0.02% (n = 300,000). S. cerevisiae SKY197-pL101 polyadenylation reporter, beta-gal luminescence; efflux-impaired pdr1/pdr3 knockout yeast; score 100 = 6 SD above DMSO;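 active = lowest replicate activity score at least 50, where 100 means six control SD above control mean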;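 note: yeast exposed to compound for 9 h at 30 °C; higher score means more reporter readthrough which indicates perturbed polyadenylation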
APOBEC3A inh: APOBEC3A ssDNA deaminase inhibitors, primary screen, selectivity assay for APOBEC3G inhibitor project, biochemical, FAM/TAMRA oligo cleavage fluorescence; DNA dC->dU-editing enzyme APOBEC-3A (Homo sapiens), P31941; inhibition, % at 20 µM; AID 493011, 2011; recombinant A3A, FAM/TAMRA ssDNA deamination fluorescence; actives 0.41% (n = 330,000);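 active = at least 40% inhibition at 20 µM here, with at most 30% in a related deaminase screen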
UCH37 inh: inhibitors of human UCH37 deubiquitinase, primary screen, biochemical, Ub-AMC cleavage, fluorescence; AID 588478, 2011; purified proteasome/UCH37; actives 0.33% (n = 330,000); Ubiquitin carboxyl-terminal hydrolase isozyme L5 (Homo sapiens), Q9Y5K5; inhibition, % (no concentration beside the values);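 active = mean inhibition over replicate wells above about 20%, limit read from the data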
Target sequence (Q9Y5K5 whole entry, looked up): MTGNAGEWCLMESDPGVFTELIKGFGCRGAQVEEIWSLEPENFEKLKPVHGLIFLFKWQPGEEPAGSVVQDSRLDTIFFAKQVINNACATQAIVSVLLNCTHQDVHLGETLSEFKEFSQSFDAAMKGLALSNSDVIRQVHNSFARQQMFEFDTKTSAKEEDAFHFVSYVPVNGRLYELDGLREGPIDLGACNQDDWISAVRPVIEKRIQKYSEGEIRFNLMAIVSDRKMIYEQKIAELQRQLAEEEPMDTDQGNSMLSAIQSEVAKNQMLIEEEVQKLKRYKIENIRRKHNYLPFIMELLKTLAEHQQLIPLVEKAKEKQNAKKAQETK
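Material: human UCH37 enzyme supplied as purified proteasome complex / Amount: 0.15 nM proteasome as dispensed / Buffer or medium: pH 7.4 Tris-HCl (50 mM) with ovalbumin, ATP-MgCl2, DTT / Times: preincubation 30 min, reaction 25 min, room temperature / Technique: AMC fluorescence from Ub-AMC cleavage, excitation 355 nm, emission 460 nm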
AHR act confirm: AHR activators, confirmation, cell-based, luminescence, luciferase reporter, human. actives 87% (n = 2,300). shares compounds with AHR act. activation, % at 9 µM. AID 2845, 2010. human cells, AHR-responsive luciferase reporter; in the data active = activation above about 49%;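 note: HepG2 hepatoma cells carrying a DRE-driven firefly luciferase reporter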
PXR counter: human PXR activators, counter-screen for AHR activator project, cell-based, luciferase luminescence | AID 434939, 2010 | actives 88% (n = 2,300) | activation, % at 11.6 µM | cell-based PXR reporter | shares compounds with AHR act; in the data active = activation above about 11%;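 note: human hepatoma DPX-2 cells expressing full-length human PXR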
Target sequence (O75469 whole entry, looked up): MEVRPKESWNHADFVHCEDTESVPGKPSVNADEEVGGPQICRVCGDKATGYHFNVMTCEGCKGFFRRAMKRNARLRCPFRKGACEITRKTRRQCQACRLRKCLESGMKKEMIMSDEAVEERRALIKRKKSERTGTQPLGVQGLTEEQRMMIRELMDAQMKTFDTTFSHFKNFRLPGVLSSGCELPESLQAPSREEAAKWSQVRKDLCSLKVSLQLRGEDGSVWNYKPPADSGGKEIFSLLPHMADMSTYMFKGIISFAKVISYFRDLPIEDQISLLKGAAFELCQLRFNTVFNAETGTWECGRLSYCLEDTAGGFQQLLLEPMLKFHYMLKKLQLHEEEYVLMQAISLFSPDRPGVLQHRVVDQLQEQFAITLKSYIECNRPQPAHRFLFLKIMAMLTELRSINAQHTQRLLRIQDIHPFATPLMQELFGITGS
Large screens that a line does not name were inactive (follow-up assays come after a bar, where shown). The list is not random: actives were taken first. Their share in the collection is about 3.4%.

COc1ccc(C=NNc2nc(-c3cccnc3)nc3ccccc23)c(OC)c1	none (no result: AHR act, A3G deaminase, Arrestin-AP2 inh, PolyA inhibitor, APOBEC3A inh)
N#CCC1c2ccccc2CCN1C(=O)Nc1ccc(C(F)(F)F)cc1 (stereo not drawn)	AHR act 103.1 | AHR act confirm 100.0 | PXR counter 181.0
COc1cc(NC(=O)C/C(C)=N/NC(=O)C2CCCCC2)c(OC)cc1Cl	AHR act 104.6 (no result: UCH37 inh) | AHR act confirm inactive | PXR counter inactive
O=C(CCn1c(=O)oc2ccccc21)Nc1nc2ccccc2s1	AHR act 104.2 | AHR act confirm 82.0 | PXR counter 103.7
O=C(NN=C1CCCCCC1)c1c[nH]c2ccccc12	AHR act 90.8 | AHR act confirm inactive | PXR counter inactive
COc1cc(C2Nc3ccccc3C(=O)N2c2ccc(Cl)cc2)c(Cl)cc1OCC(=O)O (stereo not drawn)	AHR act 116 | AHR act confirm 89 | PXR counter 15
O=C(Nc1ccc(Cl)cc1)c1ccc2snnc2c1	AHR act 129.1 | AHR act confirm 103.3 | PXR counter 26.4
Nc1c(C(=O)c2ccc(Br)cc2)oc2ccccc12	AHR act 122 | AHR act confirm 176
O=C(NN=Cc1cccnc1)C(=O)N1CCCCCC1	none (no result: AHR act, A3G deaminase, Arrestin-AP2 inh, PolyA inhibitor, APOBEC3A inh)
Cc1nc(N2N=C3/C(=C/c4ccc(F)cc4)CCCC3C2c2ccc(F)cc2)sc1C(=O)N(C)C (stereo not drawn)	AHR act 92 (no result: UCH37 inh) | AHR act confirm 93 | PXR counter 115
CCNC(=O)O/N=C(\C)c1sc(-c2ccc(Cl)cc2)nc1C	AHR act 134.9 (no result: UCH37 inh) | AHR act confirm 134.6 | PXR counter 16.9
COc1ccccc1C(=O)NC(=S)/C=C1/N(C)c2ccccc2C1(C)C	AHR act 81.4 | AHR act confirm inactive | PXR counter 100.4
Cc1ccc(C=NNC(=O)CNC(=O)c2cccs2)o1	none (no result: AHR act, A3G deaminase, Arrestin-AP2 inh, PolyA inhibitor, APOBEC3A inh)
O=c1[nH]c2ccccc2c2nc3ccccn3c12	AHR act 91, PolyA inhibitor inconclusive | AHR act confirm 117 | PXR counter 19
CCOc1cc(C=NNc2nncc(-c3ccccc3)n2)ccc1O	none (no result: AHR act, A3G deaminase, Arrestin-AP2 inh, PolyA inhibitor, APOBEC3A inh)
COc1cc(/C=N/Nc2nc(Nc3ccc(C)cc3)nc(-n3nc(C)cc3C)n2)cc(OC)c1OC	none (no result: UCH37 inh)
Cc1ccc2nc(-c3ccncc3)[nH]c2c1	AHR act 134 | AHR act confirm 87 | PXR counter 21
COc1nc(Cc2ccc(Cl)cc2)nc2ccccc12	none
CN(CCO)c1c2c(nc3cc(-c4cccc(F)c4)nn13)CCCC2	AHR act 89.1 | AHR act confirm 91.9 | PXR counter 64.2
O=C(Nc1ccc(Cl)cc1)c1ccc2nsnc2c1	AHR act 85.3 | AHR act confirm 142.7 | PXR counter 11.9
COc1ccccc1C(=O)Nc1cccc(SC)c1	AHR act 83 | AHR act confirm 85 | PXR counter 23
COc1cc(C=NS(=O)(=O)c2ccccc2)cc(OC)c1O	none (no result: AHR act, A3G deaminase, Arrestin-AP2 inh, PolyA inhibitor, APOBEC3A inh)
CCOc1ccc(NC(=O)C2CC(=O)N(Cc3ccco3)C2)cc1 (stereo not drawn)	none (no result: PolyA inhibitor)
Cc1ccc(-c2c(C(=O)NN=Cc3cccnc3)nnn2-c2nonc2N)cc1	none (no result: AHR act, A3G deaminase, Arrestin-AP2 inh, PolyA inhibitor, APOBEC3A inh)
COc1ccc(CCCc2n[nH]c(=S)n2C)cc1C	none
COc1cc(C=NNC(N)=O)ccc1OCC(=O)N1C(C)CCCC1C (stereo not drawn)	none (no result: AHR act, A3G deaminase, Arrestin-AP2 inh, PolyA inhibitor, APOBEC3A inh)
O=C(NN=Cc1ccncc1)c1cc2ccccc2o1	none (no result: AHR act, A3G deaminase, Arrestin-AP2 inh, PolyA inhibitor, APOBEC3A inh)
O=C(NCCc1ccncc1)Nc1cccc(Cl)c1	AHR act 90 | AHR act confirm 56 | PXR counter 17
O=C(CNc1ccccc1)NN=Cc1ccc2c(c1)OCCO2	none (no result: AHR act, A3G deaminase, Arrestin-AP2 inh, PolyA inhibitor, APOBEC3A inh)
COc1cc(C=NO)c(Br)cc1OCC(=O)Nc1ccccc1C	none (no result: AHR act, A3G deaminase, Arrestin-AP2 inh, PolyA inhibitor, APOBEC3A inh)
CC1CCc2sc(C(=O)N=Nc3c(O)[nH]c4ccccc34)cc2C1 (stereo not drawn)	AHR act 83.9 (no result: Arrestin-AP2 inh) | AHR act confirm 102.9 | PXR counter inactive
O=[N+]([O-])c1cccc(NC(=S)Nc2nc(-c3ccccc3Cl)cs2)c1	AHR act 86.9 | AHR act confirm 56.3 | PXR counter 22.7
COc1ccc(C=Nn2cc(-c3ccc(OC)cc3)nc2N)cc1	none (no result: AHR act, A3G deaminase, Arrestin-AP2 inh, PolyA inhibitor, APOBEC3A inh)
O=C(NN=Cc1cccnc1)c1cc2ccccc2o1	none (no result: AHR act, A3G deaminase, Arrestin-AP2 inh, PolyA inhibitor, APOBEC3A inh)
CCOCC(=O)Nc1cc(C(=O)Nc2cccc(C)c2C)ccc1Cl	none
CCOc1ccc(N=C2SC(C(=O)Nc3ccccc3C#N)C(N)=C2C(=O)Nc2ccc(Cl)cc2)cc1 (stereo not drawn)	AHR act 86.4 | AHR act confirm 70.9 | PXR counter inactive
O=C(Nc1nccs1)c1csc2c1CCCC2	AHR act 84.2 | AHR act confirm 121.1 | PXR counter 25.0
CS(=O)(=O)NCCn1ccc2ccccc21	none
C=CCOn1c(C)c(C(C)=O)c2c3no[n+]([O-])c3ccc21	AHR act 111 | AHR act confirm 78 | PXR counter 85
COc1cccc(-c2nc(C(N)=O)c3[nH]c(=O)n(-c4cccc(Cl)c4)c3n2)c1OC	AHR act 89.1 | AHR act confirm 92.5 | PXR counter 30.9
O=C(NN=C1CCCCCC1)c1cc2ccccc2cc1O	none
Cc1ccsc1C=NNc1ccc(C(=O)O)cc1	none (no result: AHR act, A3G deaminase, Arrestin-AP2 inh, PolyA inhibitor, APOBEC3A inh)
COc1cc(NC(=O)c2ccc(F)cc2)c(OC)cc1Cl	AHR act 86.4 | AHR act confirm 102.7 | PXR counter 20.2
C[n+]1cccc(C=NNc2nc(Cl)c(C#N)c(Cl)c2Cl)c1	none (no result: AHR act, A3G deaminase, Arrestin-AP2 inh, PolyA inhibitor, APOBEC3A inh)
Cc1nc(-c2ccccn2)sc1C(=O)Nc1ccc(Cl)c(Cl)c1	AHR act 109 | AHR act confirm 57 | PXR counter 40
C=CCNc1nc(=S)[nH]c2cc(OC)c(OC)cc12	AHR act 104.3 | AHR act confirm 74.7 | PXR counter 13.1
Oc1c(C(c2ccc(F)cc2)N2CCc3ccccc3C2)sc2ncnn12 (stereo not drawn)	AHR act 96.3 | AHR act confirm 77.7 | PXR counter 33.5
COc1ccc(OC)c(C=c2sc3nc(-c4cccs4)nn3c2=O)c1	none (no result: AHR act, A3G deaminase, Arrestin-AP2 inh, PolyA inhibitor, APOBEC3A inh)
COc1cc(CNc2ncnc3c2[nH]c2ccc(C)cc23)cc(OC)c1	none
